In brackets after ≈: the same amount, converted by molar mass. Activity calls are given as the source filed them. The rule behind the calls is not given here.
Tests used:
[1] = system: Candida albicans; assay: Antifungal activity against Candida albicans SC5314 ATCC MYA-2876 assessed as growth inhibition at 300 ug/ml after 48 hrs by broth microdilution method; type: functional, organism-based
In short: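 Broth microdilution in RPMI AutoMod medium against SC5314, tested up to 300 μg/mL, the highest concentration used. Inoculum from a 0.5 McFarland suspension (10^6 cfu/mL). Incubated 48 h at 32 °C, growth read as OD at 630 nm. Activity judged as 95% growth inhibition versus control. Two independent experiments, each in triplicate.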

[2] = system: Clavispora lusitaniae; assay: Antifungal activity against Candida lusitaniae CBS 6936 assessed as growth inhibition after 48 hrs by broth microdilution method; type: functional; settings: CBS 6936, 48 h
In short: (§1)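 CLSI broth microdilution with serial 2-fold dilutions in RPMI AutoMod medium. Inoculum from a 0.5 McFarland suspension (10^6 cfu/mL). Plates incubated 48 h at 32 °C, then OD read at 630 nm. MIC95 is the lowest concentration giving 95% growth inhibition versus untreated control. Mean of two independent experiments, each run in triplicate.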

[3] = system: Candida tropicalis; assay: Antifungal activity against Candida tropicalis ATCC MYA-3404/T1 assessed as growth inhibition at 300 ug/ml after 48 hrs by broth microdilution method; type: functional, organism-based
In short: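 Broth microdilution per CLSI, serial 2-fold dilutions in RPMI AutoMod medium; inoculum 0.5 McFarland (10^6 cfu/mL). Incubation 48 h at 32 °C, OD 630 nm read; activity judged against untreated control, MIC95 being lowest concentration giving 95% growth inhibition; 300 μg/mL highest concentration tested. Two independent experiments, each in triplicate; mean values.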

[4] = system: Candida albicans; assay: Antifungal activity against Candida albicans SC5314 ATCC MYA-2876 assessed as growth inhibition after 48 hrs by broth microdilution method; type: functional; settings: SC5314 ATCC MYA-2876, 48 h; in short: as §1
[5] = system: Pichia norvegensis; assay: Antifungal activity against Candida norvegensis clinical isolate assessed as growth inhibition after 48 hrs by broth microdilution method; type: functional; in short: as §1
[6] = system: Nakaseomyces glabratus; assay: Antifungal activity against Candida glabrata ATCC 90030 assessed as growth inhibition after 48 hrs by broth microdilution method; type: functional; settings: ATCC 90030, 48 h; in short: as §1
[7] = system: Pichia kudriavzevii; assay: Antifungal activity against Candida krusei ATCC 6258 assessed as growth inhibition after 48 hrs by broth microdilution method; type: functional; settings: ATCC 6258, 48 h; in short: as §1
[8] = system: Candida dubliniensis; assay: Antifungal activity against Candida dubliniensis ATCC MYA-646 assessed as growth inhibition after 48 hrs by broth microdilution method; type: functional; settings: ATCC MYA-646, 48 h; in short: as §1
[9] = system: Meyerozyma guilliermondii; assay: Antifungal activity against Candida guilliermondii ATCC 6260 assessed as growth inhibition after 48 hrs by broth microdilution method; type: functional; settings: ATCC 6260, 48 h; in short: as §1
[10] = system: Candida parapsilosis; assay: Antifungal activity against Candida parapsilosis ATCC 22019 assessed as growth inhibition after 48 hrs by broth microdilution method; type: functional; settings: Lodderomyces parapsilosis, ATCC 22019, 48 h; in short: as §1
[11] = system: Debaryomyces hansenii; assay: Antifungal activity against Candida famata VKMY-9 assessed as growth inhibition after 48 hrs by broth microdilution method; type: functional; settings: VKMY-9, 48 h; in short: as §1
[12] = system: Kluyveromyces marxianus; assay: Antifungal activity against Candida kefyr clinical isolate assessed as growth inhibition after 48 hrs by broth microdilution method; type: functional; in short: as §1
[13] = system: [Candida] inconspicua; assay: Antifungal activity against Candida inconspicua clinical isolate assessed as growth inhibition after 48 hrs by broth microdilution method; type: functional; settings: Pichia inconspicua; in short: as §1
[14] = system: Candida tropicalis; assay: Antifungal activity against Candida tropicalis ATCC MYA-3404/T1 assessed as growth inhibition after 48 hrs by broth microdilution method; type: functional; settings: ATCC MYA-3404/T1, 48 h; in short: as §1
[15] = system: Candida albicans; assay: Antifungal activity against Candida albicans SC5314 ATCC MYA-2876 assessed as inhibition of hyphal formation at 14 ug/ml after 48 hrs by microscopy; type: functional, organism-based
In short: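 Yeast-to-hyphae transition of SC5314 examined after 48 h at 32 °C in RPMI medium. Cells exposed to 7, 14 or 28 μg/mL alongside untreated control cells. Hyphal formation assessed by comparing cell morphology between treated and control cultures.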

Structure (SMILES)	growth inhibition (GI) [1]	MIC95 [2] [µg/mL]	MIC95 [4] [µg/mL]	MIC95 [5] [µg/mL]	MIC95 [6] [µg/mL]	MIC95 [7] [µg/mL]	MIC95 [8] [µg/mL]	MIC95 [9] [µg/mL]	MIC95 [10] [µg/mL]	MIC95 [11] [µg/mL]	MIC95 [12] [µg/mL]	MIC95 [13] [µg/mL]	other results
Oc1ccc(/C=C/c2cc(O)cc3c2[C@H](c2cc(O)cc(O)c2)[C@@H](c2ccc(O)cc2)O3)cc1 (relative stereo)	inactive												
CC(=O)Oc1ccc(/C=C/c2cc(O)cc(OC(C)=O)c2)cc1	inactive												
CC(=O)Oc1ccc(/C=C/c2cc(OC(C)=O)cc3c2[C@H](c2cc(OC(C)=O)cc(OC(C)=O)c2)[C@@H](c2ccc(OC(C)=O)cc2)O3)cc1	inactive												
COc1cc(O)cc(/C=C/c2ccc(O)cc2)c1		300 (≈ 1240 µM)	300 (≈ 1240 µM)	300 (≈ 1240 µM)	300 (≈ 1240 µM)	300 (≈ 1240 µM)	150 (≈ 619 µM)	150 (≈ 619 µM)	300 (≈ 1240 µM)	18 (≈ 74.3 µM)	150 (≈ 619 µM)	300 (≈ 1240 µM)	growth inhibition (GI) [3]: inactive
Oc1ccc(/C=C/c2cc(O)cc(O)c2)cc1	inactive												
CC(=O)Oc1ccc(/C=C/c2cc(OC(C)=O)cc(OC(C)=O)c2)cc1	inactive												
CC(=O)Oc1cc(O)cc(/C=C/c2ccc(O)cc2)c1	inactive												
COc1ccc(/C=C/c2cc(OC)cc3c2[C@H](c2cc(OC)cc(OC)c2)[C@@H](c2ccc(OC)cc2)O3)cc1 (relative stereo)	inactive												
COc1ccc(/C=C/c2cc(O)cc(O)c2)cc1 [RESVERATROL 4'-METHYL ETHER]		300 (≈ 1240 µM)	150 (≈ 619 µM)	75 (≈ 310 µM)	150 (≈ 619 µM)	150 (≈ 619 µM)	150 (≈ 619 µM)	150 (≈ 619 µM)	300 (≈ 1240 µM)	18 (≈ 74.3 µM)	150 (≈ 619 µM)	300 (≈ 1240 µM)	MIC95 [14]: 300 µg/mL (≈ 1240 µM)
OC[C@H]1O[C@@H](Oc2cc(O)cc(/C=C/c3ccc(O)cc3)c2)[C@H](O)[C@@H](O)[C@@H]1O	inactive												
COc1ccc(/C=C/c2cc(OC)cc(OC)c2)cc1	inactive												
Nc1nc(=O)[nH]cc1F [FLUCYTOSINE]		2 (≈ 15.5 µM)	2 (≈ 15.5 µM)	4 (≈ 31 µM)	4 (≈ 31 µM)	4 (≈ 31 µM)	2 (≈ 15.5 µM)	2 (≈ 15.5 µM)	4 (≈ 31 µM)	2 (≈ 15.5 µM)	4 (≈ 31 µM)	4 (≈ 31 µM)	MIC95 [14]: 4 µg/mL (≈ 31 µM)
COc1ccc(/C=C/c2cc(O)cc(OC)c2)cc1		37 (≈ 144 µM)	37 (≈ 144 µM)	37 (≈ 144 µM)	37 (≈ 144 µM)	37 (≈ 144 µM)	18 (≈ 70.2 µM)	18 (≈ 70.2 µM)	18 (≈ 70.2 µM)	9 (≈ 35.1 µM)	18 (≈ 70.2 µM)	37 (≈ 144 µM)	MIC95 [14]: 27 µg/mL (≈ 105 µM)
Oc1ccc([C@H]2c3c(O)cc(O)cc3[C@H]3c4c(cc(O)cc4[C@@H]2O)O[C@@H]3c2ccc(O)cc2)cc1	inactive												
COc1cc(/C=C/c2ccc(O)cc2)cc(OC)c1 [PTEROSTILBENE]		28 (≈ 109 µM)	28 (≈ 109 µM)	28 (≈ 109 µM)	28 (≈ 109 µM)	28 (≈ 109 µM)	14 (≈ 54.6 µM)	7 (≈ 27.3 µM)	14 (≈ 54.6 µM)	7 (≈ 27.3 µM)	14 (≈ 54.6 µM)	28 (≈ 109 µM)	inhibition [15]: Active; MIC95 [14]: 28 µg/mL (≈ 109 µM)
Oc1ccc([C@H]2Oc3ccc(/C=C/c4cc(O)cc5c4[C@@H](c4cc(O)cc(O)c4)[C@H](c4ccc(O)cc4)O5)cc3[C@@H]2c2cc(O)cc3c2[C@H](c2cc(O)cc(O)c2)[C@@H](c2ccc(O)cc2)O3)cc1 (mixture of isomers)		300	300	300	300	300	150	150	300	18	150	300	growth inhibition (GI) [3]: inactive
CC(=O)Oc1cc(/C=C/c2ccc(O)cc2)cc(OC(C)=O)c1	inactive												
